Source: PubChem (Broad Institute)
DENV2 CPE rescue: protects cells from dengue virus 2 cytopathic effect; AID 651640; CPE inhibition, % at 9.99 µM; DENV2-infected cells, cytopathic effect rescue, plate reader; 350,000 tested, 1.7% active; in the data active = CPE inhibition above about 20%, passing the limit was not always enough; tested in BHK-21 cells
MLL AF4-AF9 inh: MLL-AF4/AF9 protein interaction inhibition | inhibition, % at 10 µM | AlphaScreen, biotin-AF4 peptide binding to FLAG-AF9 | P42568 | 350,000 tested, 0.47% active;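 active = every replicate reaching a set inhibition limit, whatever the replicate mean, cut at about 25% in these data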
Target sequence (P42568 whole entry, looked up): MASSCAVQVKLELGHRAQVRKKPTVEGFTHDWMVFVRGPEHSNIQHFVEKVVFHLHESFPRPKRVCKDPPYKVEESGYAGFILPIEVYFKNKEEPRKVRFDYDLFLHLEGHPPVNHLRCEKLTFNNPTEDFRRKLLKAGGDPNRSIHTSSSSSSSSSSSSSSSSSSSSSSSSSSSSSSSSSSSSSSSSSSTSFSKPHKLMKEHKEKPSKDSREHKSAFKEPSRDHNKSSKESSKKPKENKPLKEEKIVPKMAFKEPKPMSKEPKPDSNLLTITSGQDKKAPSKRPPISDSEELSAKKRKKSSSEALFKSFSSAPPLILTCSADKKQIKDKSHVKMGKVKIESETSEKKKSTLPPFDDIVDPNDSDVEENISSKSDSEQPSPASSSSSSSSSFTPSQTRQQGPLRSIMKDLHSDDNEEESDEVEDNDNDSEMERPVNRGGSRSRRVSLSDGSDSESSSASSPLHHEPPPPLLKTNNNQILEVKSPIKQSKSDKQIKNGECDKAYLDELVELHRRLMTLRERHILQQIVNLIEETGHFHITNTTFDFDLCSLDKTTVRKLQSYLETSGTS
PfHsp90 set2: inhibits growth of yeast expressing Plasmodium falciparum Hsp90; S. cerevisiae expressing PfHsp90, BacTiter-Glo ATP, 48 h; yeast lacking PDR1 and PDR3 efflux regulators; inhibition, % at 9.4 µM; 310,000 tested, 0.32% active;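 active = every replicate shows inhibition above about 80%, whatever the replicate mean, limit read from the data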
S100A4 MyoIIA: S100A4-myosin IIA interaction inhibition; 360,000 tested, 0.14% active; AID 652163; inhibition, % at 10.7 µM; S100A4/TAMRA-MyoIIA peptide fluorescence polarization;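 active = mean inhibition of at least 70% across replicates, with every replicate also reaching that level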
Target sequence (P26447 whole entry, looked up): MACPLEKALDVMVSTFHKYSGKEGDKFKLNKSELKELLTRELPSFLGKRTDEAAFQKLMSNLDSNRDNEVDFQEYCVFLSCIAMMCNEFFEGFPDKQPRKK
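Test system – S100A4 monomer (human) · Compound – single-point compound testing · Schedule – 5 min incubation before reading · Probe or stimulus – TAMRA-labelled myosin IIA heavy-chain peptide probe, 5 nM · Benchmarks – neutral control DMSO, positive control TFP · Medium – Calcium-containing HEPES buffer, pH 7.2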
Ecoli rRNA inh: inhibitors of bacterial rRNA selective over humanized ribosomes | GFP signal change (wild-type ribosome), % (concentration not given with the values) | E. coli WT GFP vs humanized-ribosome RFP mutants, fluorescence, 24 h; active compounds read low; DMSO median 0, no signal -100 | 350,000 tested, 1.6% active;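 active = significant combined selectivity score with lowered wild-type GFP, culture density cut under 30%, mutant RFP and density less affected; inactive = any of these conditions unmet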
Cneo AK release: Cryptococcus neoformans lysis via adenylate kinase release; 360,000 tested, 0.2% active; C. neoformans lysis, adenylate kinase release luminescence, 4 h; normalised: neutral wells 0, clomiphene wells 100; lysis activity, % at 15 µM;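 active = mean lysis activity across replicates of at least 80%, whatever share of replicates individually reach that level; inactive = mean lysis activity below 80%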
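Assay system: C. neoformans cells. Amount: yeast cell density of 5 × 10^6 cells/mL. Technique: AK luminescence. Buffer or medium: YPD. Times: static 4 h at 37 °C with compound, 1 h detection. Dosing: single-point compound dose. Read-out: lysis from increased AK signal.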
Hits are given with their value; - = inactive; ? = inconclusive; . = not tested or not shown. Shown are actives, neighbours in structure and some others; about 3.2% of the full set was active somewhere.

SMILES	DENV2 CPE rescue	MLL AF4-AF9 inh	PfHsp90 set2	S100A4 MyoIIA	Ecoli rRNA inh	Cneo AK release
COc1ccc2c3c(n(C)c2c1)[C@@H](CO)N(C(=O)c1cccc(F)c1)CC31CCN(CC2CC2)CC1	.	.	.	.	-	.
COc1ccccc1-c1ccc([C@H]2[C@@H](CO)N3CCCCN(C(=O)NC4CCCC4)C[C@H]23)cc1	23	-	.	-	-	-
CCOc1ccc(-c2nc(C#N)c(N3CCOCC3)o2)cc1	-	-	-	-	-	-
CN(C)/N=C/C=C1\CCC/C(=C\c2ccc(F)c(F)c2)C1=O	-	-	-	-	-27	.
CO[C@H]1CN(C)C(=O)c2cc(NC(=O)C3CC3)ccc2OC[C@@H](C)N(Cc2cncnc2)C[C@H]1C	-	-	.	-	-	83.6
Cc1n[nH]c(C)c1Sc1ccccc1N=Cc1cc(Cl)cc([N+](=O)[O-])c1O	.	.	-	.	.	-
CO[C@@H](CN(C)C(=O)c1cc(Cl)cc(Cl)c1)[C@H](C)CN(C(=O)Nc1ccc(F)cc1)[C@@H](C)CO	91.5	-	.	-	-	-
O=C(NC(c1ccc(F)cc1)c1ccc2ccccc2n1)C1CCN(Cc2ccc3ccccc3n2)CC1 (stereo not drawn)	-	-	.	-	-	-
CC(C)NC(=O)Nc1ccc2c(c1)C(=O)N([C@H](C)CO)C[C@@H](C)[C@H](CN(C)C(=O)NC(C)C)O2	.	-	.	-	-	-
C=CCn1c(SCC(=O)NC(N)=O)nnc1-c1cc2c(s1)CCC(CC)C2 (stereo not drawn)	21.4	-	-	-	-	.
COc1ccc(C2CC(c3ccccc3)=NN2S(=O)(=O)c2ccc(C)cc2)c(OC)c1 (stereo not drawn)	.	.	-	.	.	.
CO[C@H]1CN(C)C(=O)c2ccc(NS(=O)(=O)C3CCCCC3)cc2OC[C@@H](C)NC[C@@H]1C	.	.	.	.	-	.
O=C(c1cnn(C(=O)c2ccco2)c1)c1cc(F)ccc1O	-	-	-	-	-	.
COc1ccc(-c2cn(CC[C@H]3CC[C@@H](NC(=O)Cc4ccccn4)[C@@H](CO)O3)nn2)cc1	-	-	.	-	-	-
O=C(c1cccc([N+](=O)[O-])c1)c1cc2ccccc2o1	46	-	-	-	-	.
Cc1ccc(S(=O)(=O)Nc2ccc3c(c2)C(=O)N([C@@H](C)CO)C[C@H](C)[C@@H](CN(C)S(=O)(=O)c2ccc(Cl)cc2)OCCCC[C@@H](C)O3)cc1	-	.	.	.	-	-
CCOc1ccc(-n2c(-c3ccccc3)c[n+]3c2CCCCC3)cc1	-	-	-	-	-43.0	.
O=C(NNc1ccc([N+](=O)[O-])cn1)Nc1ccc(N=Nc2ccccc2)cc1	-	-	-	-	-4.1	-
O=C1O[C@@H](c2ccccc2)[C@@H](c2ccccc2)N2[C@@H](c3ccccc3OCCO)[C@]3(C(=O)Nc4ccc(C#CCCO)cc43)[C@@H](C(=O)N3CCCCCCC3)[C@H]12	-	-	.	-	.	-
COc1ccc(NC(=O)NC2CCCCCCC2)c(OC)c1	.	.	-	.	.	-
N=c1c2c(n(Cc3ccc(F)cc3)c3c1CCC3)CCC2	-	-	.	-	-29.3	.
Fc1ccccc1NC(=S)Nn1cnnc1	44	-	-	-	-	-
O=C(N/N=C/C(Cl)=C/c1ccccc1)c1ccccn1	-	-	-	-	-15.2	.
Cc1ccc(S(=O)(=O)N(C)C[C@H]2Oc3ccc(NS(C)(=O)=O)cc3CC(=O)N([C@H](C)CO)C[C@H]2C)cc1	-	-	.	-	-	-
Cc1cc(-c2nnc(SCC(=O)Nc3nc(-c4ccc(Cl)cc4)cs3)o2)no1	-	-	-	-	-33	-
SMILES	DENV2 CPE rescue	MLL AF4-AF9 inh	PfHsp90 set2	S100A4 MyoIIA	Ecoli rRNA inh	Cneo AK release
CC(=NN1CC(=O)NC1=O)c1ccc([N+](=O)[O-])o1	-	-	-	-	-38.2	-
COc1ccc(S(=O)(=O)N(C)C[C@H]2Oc3c(NC(=O)NC(C)C)cccc3C(=O)N([C@@H](C)CO)C[C@H]2C)cc1	-	-	.	-	-	-
COc1ccc(S(=O)(=O)Nc2ccc3c(c2)CC(=O)N([C@@H](C)CO)C[C@@H](C)[C@H](CN(C)Cc2ccc(C(=O)Nc4ccccc4N)cc2)O3)cc1	-	-	.	-	-	.
O=C1CNC[C@H]2[C@@H](c3ccc(-c4ccccc4F)cc3)[C@H](CO)N12	-	-	.	-	-	.
O=C(C[C@H]1CC[C@H]2[C@@H](COC[C@@H](O)CN2CC2CC2)O1)NCc1ccc(Cl)cc1	?	-	.	-	-	-
CSc1nc2cc(Oc3cccc(Cl)c3Cl)c(Cl)cc2[nH]1	-	-	109.0	-	.	-
Cc1noc(C)c1NC(=O)N(C)C[C@H]1Oc2ccc(NC(=O)CCN3CCOCC3)cc2CC(=O)N([C@H](C)CO)C[C@@H]1C	-	-	.	-	-	-
COc1ccccc1C(=O)N1C[C@H]2[C@@H](c3ccccc31)[C@@H](CO)N2C(=O)C1CCOCC1	-	-	.	-	-	-
CC(=O)N1CC2(C1)[C@H](c1ccc(-c3ccccc3C)cc1)[C@@H](CO)N2C(C)=O	.	.	.	.	-	.
CCOC(=O)c1cc(-c2ccccc2C)nn1Cc1cc(C)no1	32	-	-	-	-	-
Cc1noc(C)c1NC(=O)N(C)C[C@H]1OCCCC[C@@H](C)Oc2ccc(NC(=O)c3ccncc3)cc2C(=O)N([C@@H](C)CO)C[C@H]1C	-	-	.	-	-	-
CCC(=O)N(C)C[C@@H]1Oc2cc(C#CC(C)(C)O)ccc2S(=O)(=O)N([C@H](C)CO)C[C@H]1C	-	-	.	-	-	103.4
C[C@@H]1CN([C@H](C)CO)C(=O)c2cc(C#Cc3cccc(F)c3)cnc2O[C@@H]1CN(C)C(=O)C1CCCCC1	-	-	.	-	-	-
O=C(CSc1nc(C(F)(F)F)cc(=O)[nH]1)N1CCOCC1	-	-	.	-	-	.
CC(C)n1cnnc1SCC(=O)Nc1cccnc1Cl	68.4	?	-	-	-	-
Cc1ccc2oc(=O)n(CCOc3ccccc3C)c2c1	-	-	-	-	-	-
COCC#Cc1cnc2c(c1)C(=O)N([C@@H](C)CO)C[C@@H](C)[C@H](CN(C)C(C)=O)O2	-	-	.	-	-	-
CCCC(=O)Nc1ccc2c(c1)C(=O)N(C)C[C@@H](OC)[C@@H](C)CN(Cc1ccncc1)[C@@H](C)CO2	.	.	.	.	-	.
CO[C@H]1CN(C)C(=O)c2ccc(NS(C)(=O)=O)cc2OC[C@@H](C)N(C(=O)CC2CC2)C[C@@H]1C	-	-	.	-	-	-
